# Screens deposited in PubChem BioAssay by several laboratories.
# Shown are actives, neighbours in structure and some others; about 2% of the full set was active somewhere.
# EphB4 antag: blocks human EphB4 binding to ephrin-B2; EphB4 LBD / TNYL-RAW-Alexa532 peptide, fluorescence polarization; AID 720; 0.15% of 97,000 active; P54760; inhibition, % at 7 µM;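 active = inhibition above the screen-wide mean inhibition plus 3 SD, cut at about 15% in these data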
# PLK1 inh: blocks human PLK1 kinase activity; P53350; recombinant PLK1 kinase, TR-FRET peptide phosphorylation; inhibition, % at 10 µM; 0.53% of 97,000 active; AID 619;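 active = inhibition of 50% or more in the single-concentration screen; inactive = inhibition below 50%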
# PTPN22 act: increases human PTPN22 phosphatase activity | 0.11% of 96,000 active | AID 697 | activation, % at 2 µM | Q9Y2R2 | recombinant LYP, DiFMUP fluorescence; 0 = plate median, 100 = signal doubled;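 active = activation at 2 µM above a set limit, the mean plus 5 SD, cut at about 37% in these data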
# Target sequence (Q9Y2R2 whole entry, looked up): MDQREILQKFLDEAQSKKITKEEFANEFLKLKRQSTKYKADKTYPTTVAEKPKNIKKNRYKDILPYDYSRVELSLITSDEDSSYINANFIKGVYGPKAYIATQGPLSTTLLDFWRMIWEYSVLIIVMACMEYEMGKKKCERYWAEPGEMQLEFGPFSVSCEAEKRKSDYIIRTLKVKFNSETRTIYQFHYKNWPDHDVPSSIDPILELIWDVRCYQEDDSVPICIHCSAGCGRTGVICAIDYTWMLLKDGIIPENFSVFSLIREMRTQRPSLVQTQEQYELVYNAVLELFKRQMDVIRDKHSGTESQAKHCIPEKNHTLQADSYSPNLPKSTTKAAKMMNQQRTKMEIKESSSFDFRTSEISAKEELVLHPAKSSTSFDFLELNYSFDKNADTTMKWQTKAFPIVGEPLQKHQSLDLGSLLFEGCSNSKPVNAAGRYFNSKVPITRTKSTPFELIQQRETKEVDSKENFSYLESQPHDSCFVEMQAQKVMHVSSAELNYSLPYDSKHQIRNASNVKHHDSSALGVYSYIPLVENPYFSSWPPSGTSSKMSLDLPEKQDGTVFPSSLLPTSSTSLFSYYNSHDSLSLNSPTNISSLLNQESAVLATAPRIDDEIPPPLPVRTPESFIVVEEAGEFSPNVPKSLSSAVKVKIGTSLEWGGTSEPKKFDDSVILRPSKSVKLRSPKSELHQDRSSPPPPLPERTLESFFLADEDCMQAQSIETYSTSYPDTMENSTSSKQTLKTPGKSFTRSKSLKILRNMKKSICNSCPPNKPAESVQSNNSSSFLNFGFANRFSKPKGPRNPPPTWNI
# Plk1 PBD FP: inhibitors of human Plk1 polo box domain binding; AID 693; inhibition, %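 (tested at about 20 µM)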; Plk1 PBD phosphopeptide binding, fluorescence polarization; 0.13% of 97,000 active; in the data active = inhibition above about 34%, passing the limit was not always enough
# HIV Rev-RRE inh: disrupts HIV-1 Rev binding to RRE RNA; P05866; Rev peptide-RRE RNA binding, FRET; inhibition, % at 8 µM; 0.79% of 97,000 active; AID 704;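 active = inhibition above the screen-wide mean plus 3 SD, cut at about 35% in these data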
#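 assay system = Cy5-tagged RRE RNA duplex with fluorescein-tagged Rev peptide | incubation = 5 + 15 min at 25 °C | also added = labelled Rev peptide | measure = % inhibition of FRET ratio versus controls | benchmarks = DMSO wells as 0% and neomycin B wells as 100% inhibition | measured by = FRET fluorescence readout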
# PTPN22 inh 2: blocks human PTPN22 phosphatase activity; Q9Y2R2; recombinant LYP catalytic domain, DiFMUP fluorescence; inhibition, % at 2 µM; 0.21% of 96,000 active; AID 640;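 active = inhibition at 2 µM at or above a set limit, the screen mean plus 3 SD, cut at about 24% in these data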
# Hits are given with their value; i = inactive; nt = no result given; [ ] = dose if it differs, or a comment.
SMILES,EphB4 antag,PLK1 inh,PTPN22 act,Plk1 PBD FP,HIV Rev-RRE inh,PTPN22 inh 2
CCOC(=O)c1sc(NC(=O)CSc2n[nH]c(-c3ccc(Cl)cc3Cl)n2)c(C#N)c1C,i,i,i,i,i,i
Cc1c(NC(=O)C(C)Sc2nc3ccccc3c(=O)n2CCO)c(=O)n(-c2ccccc2)n1C (stereo not given),i,i,i,i,i,i
CC(=O)c1ccc(OCC(O)CN2CCOCC2)cc1 (stereo not given),i,64.9,nt,i,i,nt
Cc1ccc2[nH]c(=O)c(C3C(C#N)=C(N)Oc4c3ccc3cccnc43)cc2c1 (stereo not given),i,i,i,i,i,i
Cc1ccc2c(Cl)cc(Cl)c(OCC(=O)NCc3ccco3)c2n1,i,i,i,i,i,30.3
CCCCCCc1cc2cc(C(=O)NC)c(=N)oc2cc1O,i,i,i,i,70,i
C#CCOC(=O)CCCNc1ccc([N+](=O)[O-])cc1[N+](=O)[O-],i,i,i,i,i,i
Cc1cc(C)cc(N2CC(c3nc4ccccc4n3C)CC2=O)c1 (stereo not given),i,58,nt,i,i,nt
CC(C)CCn1c(SCCc2ccccc2)nc2c1c(=O)[nH]c(=O)n2C,i,i,i,i,i,i
Cc1ccc(C2C(C#N)=C(N)Oc3c2sc2ccccc32)o1 (stereo not given),i,i,i,i,94[fluorescence artefact?],i
CCN(CC)C(=O)CCNS(=O)(=O)c1ccc(C)cc1,i,i,i,i,i,i
N#CC1=C(N)OC2=C(C(=O)CCC2)C1c1ccccc1 (stereo not given),i,i,i,i,i,i
CCc1cccc(C)c1NC(=O)CN1C(=O)c2ccccc2S1(=O)=O,i,69.0,nt,i,i,nt
CCOC(=O)c1ccc2[nH]cc(C(C)=O)c(=O)c2c1,i,i,i,i,53,i
CCOC(=O)Cc1csc(NC(=O)c2ccc(Cl)nc2)n1,i,i,i,i,41.0,i
O=C(Cn1cnc2c(cnn2-c2ccccc2)c1=O)OCc1ccccc1,i,50.2,i,i,i,i
Cc1ccc(S(=O)(=O)C(C#N)c2nc3ccccc3nc2N2CCN(C)CC2)cc1C (stereo not given),i,i,i,i,i,i
COc1ccc2[nH]c(=O)c(CN(Cc3ccccc3)Cc3nnnn3CC3CCCO3)cc2c1 (stereo not given),15.6,i,i,i,i,i
O=S(=O)(NCc1cc(-c2ccccc2Cl)no1)c1ccc(Cl)cc1,i,i,i,i,i,i
O=C(CSc1nnc2scc(-c3ccccc3)n12)Nc1nsc(-c2ccc(Cl)cc2)n1,i,i,i,i,i,26
CCC(=C(c1ccc(OC)cc1)c1ccc(OC)cc1)c1cn(CC(O)CN2CCN(C)CC2)c2ccccc12 (stereo not given),i,i,i,i,i,i
O=C(CN(C(=O)CSc1nc2ccccc2o1)c1ccccc1)NC1CCCCC1,i,i,i,i,i,i
C/C(O)=c1/ccc2cccc3nc(C)nc1c23,i,i,i,i,91[fluorescence artefact?],i
CCOc1cc(-c2cc(-c3ccc(C)cc3)nc(N)c2C#N)ccc1O,i,i,i,i,39,i
O=C(Nc1nnc(C2CC2)s1)C1Cc2ccccc2CN1S(=O)(=O)c1ccccc1F (stereo not given),i,i,i,i,i,i
SMILES,EphB4 antag,PLK1 inh,PTPN22 act,Plk1 PBD FP,HIV Rev-RRE inh,PTPN22 inh 2
Cn1cc(Cl)c(C(=O)OCC(=O)Nc2nc(-c3ccc(Br)cc3)cs2)n1,i,i,i,i,i,i
Cc1cc(OCC(=O)Nc2ccc(F)c(F)c2)nc(C(C)C)n1,i,i,i,i,i,i
CCOC(=O)C1C(=O)OC(C)(C)C1C(C)C(=O)c1ccccc1 (stereo not given),i,i,i,i,i,i
O=C(/C=C/c1ccccc1)c1cc(Br)ccc(=O)c1O,i,i,i,i,46,i
Cc1cc(C)c2c(=O)[nH]c(SCC(=O)Nc3ccc(N(C)C)cc3)nc2n1,i,i,i,i,i,i
COc1ccc(C2=C(C=Nc3c(C)n(C)n(-c4ccccc4)c3=O)C(c3ccccc3C)c3ccccc3O2)cc1OC (stereo not given),i,i,i,i,i,i
COc1ccc(C2C=C(c3ccc(C)cc3)Nc3ncnn32)cc1 (stereo not given),i,i,i,i,56.0,i
COc1ccc(C2C=C(c3ccccc3)Nc3nc(NC(C)=O)nn32)cc1 (stereo not given),i,i,i,i,42.4,i
COc1ccccc1NS(=O)(=O)c1ccc(NC(=O)c2nc3nc(C)cc(C(F)F)n3n2)cc1,i,i,i,i,i,i
CCN(CC(=O)NC(=O)NC1CCCCC1)Cc1nc2ccccc2c(=O)[nH]1,i,i,i,i,i,25.2
CCOC(=O)Cc1csc(NC(=O)c2sc3nc4ccc(CC)cc4cc3c2N)n1,i,i,i,i,85.2[fluorescence artefact?],i
COc1cc2c(cc1OC)C1=C(C#N)CN(CC(=O)O)CN1CC2,i,61,nt,i,i,nt
Cc1cccc(Nc2ncnc3nc[nH]c23)c1C,i,56,i,i,i,i
Cc1ccc(NC(=O)NCCN2C(=O)C3C4C=CC(C4)C3C2=O)cc1 (stereo not given),i,62.4,nt,i,i,nt
COc1cccc(-c2cc(C(F)(F)F)nc(N3CCC(C)CC3)n2)c1,i,i,i,i,41,i
CCN(CC)c1ccc2cc(-c3nnc(-c4ccncc4)o3)c(=O)oc2c1,i,i,i,i,143[fluorescence artefact?],i
COc1cccc(-c2cc(C(F)(F)F)nc(N3CCOCC3)n2)c1,i,i,i,i,i,i
CC(=O)c1cc(NC(=O)c2ccc(C)cc2)c(=O)oc1/C=C/N(C)C,i,i,i,i,122[fluorescence artefact?],i
CCC(=O)Nc1sc2c(c1C(N)=O)CCC2,i,i,i,i,i,i
O=C(Nc1cccc(Cl)c1Cl)c1ccncc1,i,54,i,i,i,i
CC(C)Cc1nc2n[nH]c(N)c2c2c1CCC2,i,50,i,i,i,i
O=C1c2ccccc2C(=O)C1c1ccnc2ccccc12,i,i,i,i,i,i
COC(=O)CN1C(=S)N(Cc2ccccc2)C(=O)C1CC(=O)Nc1ccc(Br)cc1 (stereo not given),i,i,i,i,i,i
Cc1cccc(NC(=O)CCN2C(=O)C3C4C=CC(C4)C3C2=O)c1 (stereo not given),i,i,i,i,i,i
Cc1cc(C)c2c(=O)[nH]c(SCC(=O)Nc3ccccc3)nc2n1,i,52.3,i,i,i,i
SMILES,EphB4 antag,PLK1 inh,PTPN22 act,Plk1 PBD FP,HIV Rev-RRE inh,PTPN22 inh 2
O=C(COC(=O)C(Cc1ccccc1)NC(=O)c1ccco1)NC1CC1 (stereo not given),16.6,i,i,i,i,i
COC(=O)C(C)Sc1nnc(Cc2cc(=O)[nH]c(=O)[nH]2)n1-c1cccc(OC)c1 (stereo not given),i,i,i,i,i,i
C=CCN1C=CC(=C/C=C(/C#N)C(=O)OCC)C=C1,i,i,i,i,138.1[fluorescence artefact?],i
O=C(NNC(=O)c1ccc2ccccc2c1O)c1ccccc1Cl,i,i,i,i,i,24.3
O=C(CCCSc1nnnn1-c1cccc2ccccc12)c1ccc(F)cc1,i,i,i,i,i,i
CCOC(=O)C1=C(O)/C(=C/c2ccc(-c3ccccc3C(=O)O)o2)SC1=Nc1ccc(OC)cc1,i,i,i,i,89.4[fluorescence artefact?],i
Nc1c(C(=O)Nc2ccc(Br)cc2)sc2nc(-c3ccco3)ccc12,i,i,i,i,46.4,i
